Measured values taken from ChEMBL document CHEMBL3112482, “Nonclassical antifolates, part 5. Benzodiazepine analogs as a new class of DHFR inhibitors: synthesis, antitumor testing and molecular modeling study” (Eur J Med Chem, 2014).

How the values were obtained:
[1] = target: T1, Dihydrofolate reductase (Bos taurus, UniProt P00376); assay: Inhibition of bovine liver DHFR measured for every 1 min of 10 mins
T1 sequence (P00376 whole entry): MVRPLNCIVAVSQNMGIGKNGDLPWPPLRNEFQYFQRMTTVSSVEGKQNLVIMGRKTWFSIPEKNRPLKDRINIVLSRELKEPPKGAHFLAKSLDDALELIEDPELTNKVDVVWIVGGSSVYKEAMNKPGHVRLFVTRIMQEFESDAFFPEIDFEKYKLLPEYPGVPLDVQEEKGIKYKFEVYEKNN

[2] = Cytotoxicity against human renal cancer cells at 10 uM after 48 hrs; format: functional; conditions: Cancer cell lines
[3] = Cytotoxicity against human breast cancer cells at 10 uM after 48 hrs; format: functional; conditions: Cancer cell lines
Outline: (§1)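 Single-dose primary screen in the NCI 60 human tumour cell line panel, run at the NCI facility. The panel covers nine subpanels: leukaemia, non-small cell lung, colon, CNS, melanoma, ovarian, renal, prostate and breast. Read-out was percent growth of treated cells, shown as a mean graph and reported as percent growth inhibition.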

[4] = Cytotoxicity against human prostate cancer cells at 10 uM after 48 hrs; format: functional; conditions: Cancer cell lines
[5] = Cytotoxicity against human CNS cancer cells at 10 uM after 48 hrs; format: functional; conditions: Cancer cell lines
[6] = Cytotoxicity against human leukemia cells at 10 uM after 48 hrs; format: functional; conditions: Leukemia cell
[7] = Cytotoxicity against human non-small cell lung cancer cells at 10 uM after 48 hrs; format: functional; conditions: Cancer cell lines; outline: as §1
[8] = Cytotoxicity against human melanoma cells at 10 uM after 48 hrs; format: functional; conditions: Melanoma cell; outline: as §1
[9] = Cytotoxicity against human colon cancer cells at 10 uM after 48 hrs; format: functional; conditions: Cancer cell lines; outline: as §1
[10] = read-out: LC50 (the source's name)

SMILES	IC50 [1] [µM]	CC50 [2] [µM]	GI50 [2] [µM]	TGI [2] [µM]	GI50 [3] [µM]	TGI [3] [µM]	GI50 [4] [µM]	TGI [4] [µM]	TGI [5] [µM]	CC50 [5, 10] [µM]	TGI [6] [µM]	GI50 [7] [µM]	TGI [7] [µM]	CC50 [7, 10] [µM]	GI50 [8] [µM]	TGI [8] [µM]	CC50 [8, 10] [µM]	GI50 [9] [µM]	TGI [9] [µM]	CC50 [9, 10] [µM]
Brc1ccc(/C=C2\CCCC3=C(c4ccc(Br)cc4)Nc4ccccc4N=C32)cc1	65																			
O=c1[nH]cc(F)c(=O)[nH]1 [FLUOROURACIL]		> 100	45.6	> 100	76.4	> 100	22.7	> 100	> 100	> 100	> 100	> 100	> 100	> 100	70.6	> 100	> 100	8.4	> 100	> 100
